Screening results deposited in PubChem by Johns Hopkins Ion Channel Center.
Most compounds without a hit are left out; they make up all but 3.7% or so of the library.
KCNQ1 inh – inhibitors of human KCNQ1 potassium channel; P51787; CHO-K1 KCNQ1, FluxOR thallium flux fluorescence; active compounds read high; B-score at 10 µM; 1.3% of 310,000 active;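 active = compounds whose thallium flux B-score, printed positive for inhibition, exceeds three library SD while starting fluorescence stays within three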;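 also: channel opened by potassium depolarization with thallium stimulus after 20 min compound exposure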
KCNK3 block – human KCNK3 channel inhibition, primary screen | O14649 | CHO-KCNK3 thallium flux, FluxOR fluorescence; active compounds read low | B-score at 10 µM | 0.84% of 340,000 active | AID 602410;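 active = B-score under library mean minus 4 SD, starting fluorescence ratio at most library mean plus 5 SD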;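 also: more negative B-score means stronger inhibition of thallium flux through KCNK3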
KCNK9 block – blocks the human KCNK9 two-pore domain potassium channel; AID 488922; Q9NPC2; B-score at 10 µM; HEK293 KCNK9, FluxOR thallium flux fluorescence; active compounds read low; 1.2% of 310,000 active;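 active = ratio B-score over 3 SD below the library mean, with starting fluorescence within 5 SD of its mean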;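 also: negative B-score means less thallium flux so channel inhibition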
hERG rescue – shields human hERG channel from block by proarrhythmic agents. 0.51% of 310,000 active. activation (rescue from dofetilide block), less the hit threshold, % at 10 µM. AID 1511. CHO-hERG, FluxOR thallium flux, dofetilide IC70 present. Q12809;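 active = activation above the mean of controls blocked by dofetilide plus 5 SD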;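 also: thallium influx through hERG after potassium depolarization seen as dye fluorescence rise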
Kir21 inh – blocks the mouse Kir2.1 inward-rectifier potassium channel; P35561; HEK293-Kir2.1, FluxOR thallium flux fluorescence; active compounds read low; B-score at 10 µM; 0.85% of 310,000 active; AID 1672;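 active = fluorescence ratio B-score at or below minus 3 SD of library scores, with starting-brightness B-score within 2 SD, cut at about -4.2 in these data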;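 also: channel flux triggered by added potassium and thallium sulfate stimulus; B-score of peak minus minimum fluorescence over baseline after thallium stimulus; more negative B-score means stronger Kir2.1 block with less thallium influx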
KCNQ1 pot – human KCNQ1 channel potentiation or activation. P51787. 0.35% of 310,000 active. CHO-K1 KCNQ1, thallium flux FluxOR fluorescence; active compounds read high. B-score at 10 µM;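 active = fluorescence ratio B-score, a plate-corrected score, at least three library SD, with initial intensity B-score within 5 SD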
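Test system: CHO-K1 cells stably expressing KCNQ1 / Medium: assay buffer / Also added: depolarizing K+/Tl+ stimulus, K2SO4 and Tl2SO4 each 12.5 mM in 5x stock / Incubation: 90 min dye loading and 20 min compound exposure, both at room temperature / Signal: thallium influx via FluxOR fluorescence, kinetic imaging / Evaluation: B score of baseline-normalized fluorescence ratio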
An asterisk follows results filed as active; i = inactive; x = no result shown.

SMILES | KCNQ1 inh | KCNK3 block | KCNK9 block | hERG rescue | Kir21 inh | KCNQ1 pot
CCCC(NC(=O)C(C)NC(=O)CO/N=C1\C=C2CCC3C4CCC(C(C)=O)[C@@]4(C)CCC3[C@@]2(C)CC1)C(=O)O (some centres undefined) | i | i | i | -10 | 0.08 | i
Cc1ccc(C(=O)CC(=O)c2cc(Cl)ccc2O)cc1 | i | i | i | -1 | 1.4 | 30*
Cc1cccc(CN2CCCC(C(=O)c3ccc4c5c(cccc35)CC4)C2)n1 (centres undefined) | i | i | i | -19 | -4.2* | i
C=C[C@@]1(C)CC(=O)[C@]2(O)[C@@]3(C)[C@@H](O)CCC(C)(C)[C@@H]3[C@H](OC(C)=O)[C@H](O)[C@@]2(C)O1 | i | i | i | -13 | -0.96 | 13*
CCN1C(=O)/C(=C\c2ccncc2)SC1=S | i | i | i | -3 | -0.66 | i
Cc1cccc(CN2C(=O)/C(=C\c3ccc(C(=O)NCCN4CCOCC4)cc3)Sc3ccccc32)c1 | 8* | i | i | -25 | -0.39 | i
C=C1C(=O)C=C2CN(C(=O)c3ccccc3)[C@@](Cc3ccc(F)cc3)(C(=O)OC)[C@@H]12 | i | i | i | -26 | -4.5* | 17*
CCOc1ccc(OCc2ccc(C(=O)N3CCOCC3)cc2)cc1 | i | i | i | -9 | 0.15 | i
COc1ccc(CNCC(O)(c2ccc(F)cc2)c2ccc(F)cc2)cc1 | i | i | i | -12 | -8.3* | i
COc1ccc(/C=C(/C(=O)Nc2ccccc2C(=O)NC(C)C)c2ccccc2)cc1 | 6* | i | i | -13 | 0.2 | i
N#Cc1ccc(NC(=O)COC(=O)CSc2nnc(-c3ccc(Cl)cc3)o2)cc1 | i | i | i | -4 | 1.3 | i
CC(C)C[C@@H](CN)NC(=O)c1nc[nH]c1C(=O)N[C@@H](C)C(=O)CNC[C@H](C)NC(=O)c1nc[nH]c1C(=O)N[C@@H](CC(C)C)C(=O)O | x | i | x | x | x | x
O=C(/C=C/c1cccc(F)c1)NC1CCN(Cc2ccccc2)CC1 | i | i | i | -11 | -4.7* | i
O=C(COc1ccc(S(=O)(=O)N2CCOCC2)cc1Cl)NCC1CCCO1 (centres undefined) | i | i | i | -6 | 0.17 | i
CC1=NN(C(N)=S)C(=O)C1N=Nc1ccc(C)c(Br)c1 (centres undefined) | i | i | i | -7 | -0.35 | i
CCOc1cccc(C(=O)Nc2ccc3oc(Cc4ccc(Cl)cc4)nc3c2)c1 | 6* | i | i | -9 | -0.65 | i
Cc1ccc(CN2C3=NCCCN3c3ccccc32)cc1 | x | i | x | x | x | x
Cc1ccc(C)c(NC(=O)c2ccccc2NS(=O)(=O)c2cc([N+](=O)[O-])ccc2C)c1 | i | i | i | -7 | -0.97 | i
CC(=O)C1=NN(c2ccccc2)C(c2cccs2)N1c1ccccc1 (centres undefined) | 8* | x | -7.6* | -9 | 0.24 | i
COc1ccc(C[C@H]2CN3C(=NC[C@@H]3Cc3ccc(O)cc3)N2C[C@H](C)NC(=O)c2ccc(C)c(Br)c2)cc1 | i | i | i | -18 | -7.3* | i
Cc1ccc(C(=O)CC(=O)c2ccc(C)cc2O)cc1 | i | i | i | 11* | -1.8 | i
CC(C)CC(=O)N=C1SC2CS(=O)(=O)CC2N1Cc1ccccc1Cl (centres undefined) | i | i | i | -11 | 0.34 | i
Cc1nc(N2CCC(C)CC2)c2c(C)c(C(=O)Nc3ccc(C(F)(F)F)cc3)sc2n1 | 10* | i | i | 0 | 2 | i
NC(=O)CSc1nc2c(c(=O)n1-c1ccccc1)C1(CCCCC1)Cc1ccccc1-2 | i | i | i | -3 | 0.95 | i
CSc1nc(NCc2ccco2)c2ccccc2n1 | i | i | i | -4 | 2 | i
SMILES | KCNQ1 inh | KCNK3 block | KCNK9 block | hERG rescue | Kir21 inh | KCNQ1 pot
N#Cc1ccsc1NC(=O)CN1C(=O)NC2(CCCCC2)C1=O | i | i | i | 1 | 1.3 | i
COc1ccc(C(CCNC(C)c2ccccc2)c2ccc(F)cc2)cc1 (centres undefined) | i | i | i | -25 | -7.5* | i
C/C(=N\OCC(=O)Nc1ccc(OC(F)(F)F)cc1)c1ccc2c(c1)OCCO2 | i | i | i | -6 | -0.02 | 10*
O=C(Nc1ccc([N+](=O)[O-])cc1)Nc1cnccn1 | 12* | i | i | -16 | 0.93 | i
Cc1ccc(OCCCCN2CCC(C)CC2)c(Br)c1 | i | i | i | -11 | -6* | i
O=C(c1ccc2c(c1)OCO2)C1CCCN(C(=O)NCc2ccccc2)C1 (centres undefined) | i | i | i | -4 | 0 | i
